≈ marks a conversion by molar mass, not a printed value.
Tests used:
[1] = tested on: Staphylococcus aureus; assay: Antimicrobial activity against oxacillin- and methicillin-resistant Staphylococcus aureus isolate Sa-OXA-R2 after 18 to 24 hrs by alamar blue assay; assay type: functional
Summary of the method: (§1)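 Broth microdilution per NCCLS standard, Mueller-Hinton broth, 8-point twofold dilutions; exponentially growing cells at 5 10^5 cells/ml with compound, 18–24 h at 37 C; 20% Alamar blue added, fluorescence read; MIC90 taken as lowest concentration preventing at least 90% growth.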

[2] = tested on: Pseudomonas aeruginosa; assay: Antimicrobial activity against Pseudomonas aeruginosa ATCC 25619 after 18 to 24 hrs by alamar blue assay; assay type: functional; conditions: Pseudomonas aeruginosa, ATCC 25619; read-out: MIC
Summary of the method: (§2)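 Broth microdilution per NCCLS in Mueller-Hinton broth, 8-point twofold dilutions, 384-well format. Exponential-phase cells at 5 × 10^5 cells/ml incubated with compound 18–24 h at 37 °C, then 20% Alamar blue added and fluorescence read. MIC90 taken as the lowest concentration preventing at least 90% bacterial growth.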

[3] = tested on: Stenotrophomonas maltophilia; assay: Antimicrobial activity against Stenotrophomonas maltophilia ATCC 13637 after 18 to 24 hrs by alamar blue assay; assay type: functional; conditions: Stenotrophomonas maltophilia, ATCC 13637; read-out: MIC; summary of the method: as §2
[4] = tested on: Mycolicibacterium smegmatis; assay: Antimicrobial activity against Mycobacterium smegmatis BCRC 11565 after 18 to 24 hrs by alamar blue assay; assay type: functional; conditions: Mycolicibacterium smegmatis, BCRC 11565; read-out: MIC; summary of the method: as §2
[5] = tested on: Staphylococcus aureus; assay: Antimicrobial activity against methicillin-resistant Staphylococcus aureus isolate NTUH4722 after 18 to 24 hrs by alamar blue assay; assay type: functional; summary of the method: as §1
[6] = tested on: Staphylococcus aureus; assay: Antimicrobial activity against methicillin-resistant Staphylococcus aureus ATCC 33592 after 18 to 24 hrs by alamar blue assay; assay type: functional; conditions: Staphylococcus aureus, ATCC 33592; read-out: MIC; summary of the method: as §1
[7] = tested on: Serratia marcescens; assay: Antimicrobial activity against Serratia marcescens ATCC 14756 after 18 to 24 hrs by alamar blue assay; assay type: functional; conditions: Serratia marcescens, ATCC 14756; read-out: MIC; summary of the method: as §2
[8] = tested on: Escherichia coli; assay: Antimicrobial activity against Escherichia coli ATCC […] after 18 to 24 hrs by alamar blue assay; assay type: functional; conditions: Escherichia coli; read-out: MIC; summary of the method: as §2
[9] = tested on: Acinetobacter baumannii; assay: Antimicrobial activity against Acinetobacter baumannii ATCC 49139 after 18 to 24 hrs by alamar blue assay; assay type: functional; conditions: Acinetobacter baumannii, ATCC 49139; read-out: MIC; summary of the method: as §2
[10] = tested on: Bacillus subtilis; assay: Antimicrobial activity against Bacillus subtilis ATCC 23857 after 18 to 24 hrs by alamar blue assay; assay type: functional; summary of the method: as §2
[11] = tested on: Staphylococcus aureus; assay: Antimicrobial activity against Staphylococcus aureus ATCC 29213 after 18 to 24 hrs by alamar blue assay

Row | Structure (SMILES) | MIC [1] | MIC [2] | MIC [3] | MIC [4] | MIC [5] | MIC [6] | MIC [7] | MIC [8] | MIC [9] | MIC [10] | MIC [11]
1 | CSC[C@H](NC(=O)Cc1c(C)c2cc3c(-c4ccc(Cl)cc4)coc3c(C)c2oc1=O)C(=O)O | 2.5 µg/mL (≈ 5 µM) | > 256 µg/mL | > 256 µg/mL | 1 µg/mL (≈ 2 µM) | 2.5 µg/mL (≈ 5 µM) | 1.25 µg/mL (≈ 2.5 µM) | > 256 µg/mL | > 256 µg/mL | > 256 µg/mL | > 64 µg/mL | 2.5 µg/mL (≈ 5 µM)
2 | Cc1c(CC(=O)NCCCC(=O)O)c(=O)oc2c(C)c3occ(-c4ccc(Cl)cc4)c3cc12 | 2.5 µg/mL (≈ 5.34 µM) | > 256 µg/mL | > 256 µg/mL | 1 µg/mL (≈ 2.14 µM) | 2.5 µg/mL (≈ 5.34 µM) | 2.5 µg/mL (≈ 5.34 µM) | > 256 µg/mL | > 256 µg/mL | > 256 µg/mL | > 64 µg/mL | 2.5 µg/mL (≈ 5.34 µM)
3 | Cc1ccc(NS(=O)(=O)c2ccc3c(c2)NCC(C)C(=O)S3)c(Br)c1 (stereo not given) | > 64 µg/mL | > 256 µg/mL | > 256 µg/mL | > 64 µg/mL | 16 µg/mL (≈ 36.3 µM) | 8 µg/mL (≈ 18.1 µM) | > 256 µg/mL | > 256 µg/mL | > 256 µg/mL | < 0.03 µg/mL | 2 µg/mL (≈ 4.53 µM)
4 | O=C(Nc1ccc(Cl)c(S(=O)(=O)Nc2cccc(Cl)c2)c1)c1ccc([N+](=O)[O-])o1 | 1.5 µg/mL (≈ 3.29 µM) | 128 µg/mL (≈ 281 µM) | 32 µg/mL (≈ 70.1 µM) | 0.5 µg/mL (≈ 1.1 µM) | 1.5 µg/mL (≈ 3.29 µM) | 1.5 µg/mL (≈ 3.29 µM) | 32 µg/mL (≈ 70.1 µM) | 256 µg/mL (≈ 561 µM) | 12 µg/mL (≈ 26.3 µM) | 0.06 µg/mL (≈ 0.132 µM) | 1.5 µg/mL (≈ 3.29 µM)
5 | O=c1c2ccccc2nc(/C=C/c2ccc([N+](=O)[O-])o2)n1CCCO | 2 µg/mL (≈ 5.86 µM) | 2 µg/mL (≈ 5.86 µM) | > 256 µg/mL | 1 µg/mL (≈ 2.93 µM) | 2 µg/mL (≈ 5.86 µM) | 2 µg/mL (≈ 5.86 µM) | > 256 µg/mL | 16 µg/mL (≈ 46.9 µM) | > 256 µg/mL | < 0.03 µg/mL | 2 µg/mL (≈ 5.86 µM)
6 | Cc1c(CC(=O)N[C@@H](C)C(=O)O)c(=O)oc2c(C)c3occ(-c4ccc(Cl)cc4)c3cc12 | 1.25 µg/mL (≈ 2.75 µM) | > 256 µg/mL | > 256 µg/mL | 1 µg/mL (≈ 2.2 µM) | 0.3 µg/mL (≈ 0.661 µM) | 1.25 µg/mL (≈ 2.75 µM) | > 256 µg/mL | > 256 µg/mL | > 256 µg/mL | > 64 µg/mL | 0.3 µg/mL (≈ 0.661 µM)
7 | O=C(Nc1ccc(-c2nc3ccccc3[nH]2)cc1)c1ccc([N+](=O)[O-])o1 | 4 µg/mL (≈ 11.5 µM) | 128 µg/mL (≈ 367 µM) | 32 µg/mL (≈ 91.9 µM) | 0.5 µg/mL (≈ 1.44 µM) | 8 µg/mL (≈ 23 µM) | 0.25 µg/mL (≈ 0.718 µM) | 32 µg/mL (≈ 91.9 µM) | 256 µg/mL (≈ 735 µM) | 12 µg/mL (≈ 34.5 µM) | 0.06 µg/mL (≈ 0.172 µM) | 0.125 µg/mL (≈ 0.359 µM)
8 | O=C(Nc1ccc2oc(-c3ccncc3)nc2c1)c1ccc([N+](=O)[O-])o1 | > 4 µg/mL | 128 µg/mL (≈ 365 µM) | 32 µg/mL (≈ 91.4 µM) | 0.5 µg/mL (≈ 1.43 µM) | 2 µg/mL (≈ 5.71 µM) | 4 µg/mL (≈ 11.4 µM) | 32 µg/mL (≈ 91.4 µM) | 256 µg/mL (≈ 731 µM) | 12 µg/mL (≈ 34.3 µM) | 0.06 µg/mL (≈ 0.171 µM) | 2 µg/mL (≈ 5.71 µM)
9 | CCC1Sc2ccc(S(=O)(=O)Nc3c(C)cc(C)cc3C)cc2NC1=O (stereo not given) | > 64 µg/mL | > 256 µg/mL | > 256 µg/mL | > 64 µg/mL | 32 µg/mL (≈ 81.9 µM) | 64 µg/mL (≈ 164 µM) | > 256 µg/mL | > 256 µg/mL | > 256 µg/mL | < 0.03 µg/mL | 2 µg/mL (≈ 5.12 µM)
10 | O=C1c2cccc3c([N+](=O)[O-])ccc(c23)C(=O)N1Cc1cccnc1 | 8 µg/mL (≈ 24 µM) | > 256 µg/mL | > 256 µg/mL | 4 µg/mL (≈ 12 µM) | 8 µg/mL (≈ 24 µM) | 2 µg/mL (≈ 6 µM) | > 256 µg/mL | > 256 µg/mL | > 256 µg/mL | 4 µg/mL (≈ 12 µM) | 8 µg/mL (≈ 24 µM)
11 | CCc1cc(O)nc(N2NC(C)=CC2NC(=O)c2ccccc2F)n1 (stereo not given) | 1 µg/mL (≈ 2.91 µM) | > 256 µg/mL | > 256 µg/mL | 0.25 µg/mL (≈ 0.728 µM) | 2 µg/mL (≈ 5.82 µM) | 4 µg/mL (≈ 11.6 µM) | > 256 µg/mL | > 256 µg/mL | > 256 µg/mL | 0.25 µg/mL (≈ 0.728 µM) | 1 µg/mL (≈ 2.91 µM)
12 | O=C1c2cccc3cccc(c23)C(=O)N1CCN1CCN(CCc2ccccc2)CC1 | 0.5 µg/mL (≈ 1.21 µM) | > 256 µg/mL | > 256 µg/mL | 4 µg/mL (≈ 9.67 µM) | 16 µg/mL (≈ 38.7 µM) | 1 µg/mL (≈ 2.42 µM) | > 256 µg/mL | > 256 µg/mL | > 256 µg/mL | 4 µg/mL (≈ 9.67 µM) | 1 µg/mL (≈ 2.42 µM)
13 | Cc1ccc(N2C(=O)c3ccc([N+](=O)[O-])c4c([N+](=O)[O-])ccc(c34)C2=O)cc1 | 2.5 µg/mL (≈ 6.63 µM) | > 256 µg/mL | > 256 µg/mL | 4 µg/mL (≈ 10.6 µM) | 2.5 µg/mL (≈ 6.63 µM) | 2.5 µg/mL (≈ 6.63 µM) | > 256 µg/mL | > 256 µg/mL | > 256 µg/mL | 4 µg/mL (≈ 10.6 µM) | 5 µg/mL (≈ 13.3 µM)
14 | Cc1c(CC(=O)NCCC(=O)O)c(=O)oc2c(C)c3occ(-c4ccc(Cl)cc4)c3cc12 | 2.5 µg/mL (≈ 5.51 µM) | > 256 µg/mL | > 256 µg/mL | 1 µg/mL (≈ 2.2 µM) | 2.5 µg/mL (≈ 5.51 µM) | 1.25 µg/mL (≈ 2.75 µM) | > 256 µg/mL | > 256 µg/mL | > 256 µg/mL | > 64 µg/mL | 2.5 µg/mL (≈ 5.51 µM)
15 | CNC(=O)c1ccsc1NC(=O)c1ccc([N+](=O)[O-])o1 | 0.5 µg/mL (≈ 1.69 µM) | 128 µg/mL (≈ 433 µM) | 32 µg/mL (≈ 108 µM) | 0.5 µg/mL (≈ 1.69 µM) | 0.5 µg/mL (≈ 1.69 µM) | 0.5 µg/mL (≈ 1.69 µM) | 32 µg/mL (≈ 108 µM) | 256 µg/mL (≈ 867 µM) | 12 µg/mL (≈ 40.6 µM) | 0.06 µg/mL (≈ 0.203 µM) | 2 µg/mL (≈ 6.77 µM)
